Experimental data taken from ChEMBL document CHEMBL1122782, “Bulky amine analogues of ketoprofen: potent antiinflammatory agents” (J Med Chem, 1984).

Columns and labels:
[1] = test system: Rattus norvegicus; assay: The percent inhibition was calculated from the average differences in hind paw volume between the adjuvant injected controls and the adjuvant-injected medicated rats at 0.08 mmol/kg; 90-99; format: functional
[2] = test system: Rattus norvegicus; assay: The mean increase in paw volume was compared between drug treated groups and placebo to calculate the percent inhibition in rats at 0.08 mmol/kg by carrageenan Edema Assay; 30-39; format: functional
[3] = test system: Rattus norvegicus; assay: The mean increase in paw volume was compared between drug treated groups and placebo to calculate the percent inhibition in rats at 0.02 mmol/kg by carrageenan Edema Assay 0-19; format: functional
[4] = test system: Rattus norvegicus; assay: The mean increase in paw volume was compared between drug treated groups and placebo to calculate the percent inhibition in rats at 0.02 mmol/kg by carrageenan Edema Assay; 0-19; format: functional
[5] = test system: Rattus norvegicus; assay: The percent inhibition was calculated from the average differences in hind paw volume between the adjuvant injected controls and the adjuvant-injected medicated rats at 0.08 mmol/kg; 40-49; format: functional
[6] = test system: Rattus norvegicus; assay: Antiinflammatory efficacy is measured by the weight gain in rats during the 3 week adjuvant arthritis test at 0.006 mM/kg (0.152 mg); format: functional
How it was run: (§1)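 Rats were adjuvant-injected (M. butyricum in mineral oil, one hind paw) or given a mineral-oil placebo. They were dosed by gavage daily for 21 days from the injection day, with vehicle only for both control groups, then weighed at the end. Weight gain % = (treated − adjuvant control)/(negative control − adjuvant control) × 100.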

[7] = test system: Rattus norvegicus; assay: Ulcerogenicity was measured in stomach during the 3 week adjuvant arthritis test, no of animals with ulcers out of 4 animals tested at 0.002 mM/kg (0.51 mg) was reported; format: functional
How it was run: (§2)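 Male Sprague-Dawley rats (200–230 g) got 0.1 mL of a 0.6% M. butyricum adjuvant suspension in heavy mineral oil into the plantar tissue of one hind paw. Oral gavage dosing started the same day and continued daily for 21 days, in 1% gum tragacanth or corn oil-water emulsion. At the end, rats were killed and the small intestine and stomach were examined for ulcers, reported as animals with ulcers over animals tested.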

[8] = test system: Rattus norvegicus; assay: Antiinflammatory efficacy is measured by the weight gain in rats during the 3 week adjuvant arthritis test at 0.009 mM/kg (2.29 mg); format: functional; how it was run: as §1
[9] = test system: Rattus norvegicus; assay: Antiinflammatory efficacy is measured by the percent inhibition of paw volume during the 3 week adjuvant arthritis test at 0.006 mM/kg ([…]); format: functional
How it was run: (§3)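 Male Sprague-Dawley rats (200–230 g) were used in groups of eight. Each received 0.1 mL of 0.6% M. butyricum in heavy mineral oil into the plantar tissue of one hind paw. Daily oral gavage in 1% gum tragacanth or corn oil-water emulsion began on the injection day and ran 21 days. Total hind paw volume was measured by mercury displacement, and inhibition was taken versus vehicle-treated adjuvant controls.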

[10] = test system: Rattus norvegicus; assay: The percent inhibition was calculated from the average differences in hind paw volume between the adjuvant injected controls and the adjuvant-injected medicated rats at 0.08 mmol/kg; 0.009-82; format: functional; details: read-out: Inhibition
[11] = test system: Rattus norvegicus; assay: Antiinflammatory efficacy is measured by the weight gain in rats during the 3 week adjuvant arthritis test at 0.002 mM/kg (0.51 mg); format: functional; how it was run: as §1
[12] = test system: Rattus norvegicus; assay: Ulcerogenicity was measured in intestine during the 3 week adjuvant arthritis test, no of animals with ulcers out of 4 animals tested at 0.002 mM/kg (0.51 mg) was reported; format: functional; how it was run: as §2
[13] = test system: Rattus norvegicus; assay: Potency relative to phenylbutazone at 0.006 mM/kg; format: functional
How it was run: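 21-day adjuvant arthritis in male Sprague-Dawley rats (0.6% M. butyricum in mineral oil, intraplantar), with daily oral gavage from the day of adjuvant injection. Total hind-paw volume was measured by mercury displacement and percent inhibition calculated against adjuvant controls. The ED50 for 50% inhibition of paw volume was expressed relative to phenylbutazone, with 95% confidence limits.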

[14] = test system: Rattus norvegicus; assay: Ulcerogenicity was measured in stomach during the 3 week adjuvant arthritis test, no of animals with ulcers out of 24 animals tested at 0.009 mM/kg (2.29 mg) was reported; format: functional; how it was run: as §2
[15] = test system: Rattus norvegicus; assay: Ulcerogenicity was measured in intestine during the 3 week adjuvant arthritis test, no of animals with ulcers out of animals tested at 0.06 mM/kg (15.2 mg) was reported; toxic; format: functional, organism-based; how it was run: as §2
[16] = species: Rattus norvegicus; assay: Compound was evaluated for highest non-ulcerogenic dose (less than 50% ulcer incidence); format: functional; details: read-out: ED50
How it was run: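 Taken from the 21-day adjuvant arthritis test in male Sprague-Dawley rats dosed orally each day from the day of adjuvant injection. Small intestines and stomachs were examined for ulceration at the end. The value is the highest dose giving less than 50% ulcer incidence.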

[17] = test system: Rattus norvegicus; assay: Ulcerogenicity was measured in intestine during the 3 week adjuvant arthritis test, no of animals with ulcers out of 24 animals tested at 0.009 mM/kg (2.29 mg) was reported; format: functional; how it was run: as §2
[18] = test system: Rattus norvegicus; assay: The mean increase in paw volume was compared between drug treated groups and placebo to calculate the percent inhibition in rats at 0.02 mmol/kg by carrageenan Edema Assay; 60-69; format: functional
[19] = test system: Rattus norvegicus; assay: Antiinflammatory efficacy is measured by the percent inhibition of paw volume during the 3 week adjuvant arthritis test at 0.002 mM/kg (0.51 mg); format: functional; how it was run: as §3
[20] = test system: Rattus norvegicus; assay: Antiinflammatory efficacy is measured by the percent inhibition of paw volume during the 3 week adjuvant arthritis test at 0.009 mM/kg (2.29 mg); format: functional; how it was run: as §3
[21] = test system: Rattus norvegicus; assay: Ulcerogenicity was measured in stomach during the 3 week adjuvant arthritis test, no of animals with ulcers out of 31 animals tested at 0.03 mM/kg (7.62 mg) was reported; format: functional; how it was run: as §2
[22] = test system: Rattus norvegicus; assay: Ulcerogenicity was measured in intestine during the 3 week adjuvant arthritis test, no of animals with ulcers out of 31 animals tested at 0.03 mM/kg (7.62 mg) was reported; format: functional; how it was run: as §2
[23] = test system: Rattus norvegicus; assay: The mean increase in paw volume was compared between drug treated groups and placebo to calculate the percent inhibition in rats at 0.02 mmol/kg by carrageenan Edema Assay; 20-29; format: functional
[24] = test system: Rattus norvegicus; assay: The percent inhibition was calculated from the average differences in hind paw volume between the adjuvant injected controls and the adjuvant-injected medicated rats at 0.08 mmol/kg; 70-79; format: functional
[25] = test system: Rattus norvegicus; assay: The mean increase in paw volume was compared between drug treated groups and placebo to calculate the percent inhibition in rats at 0.02 mmol/kg by carrageenan Edema Assay; 30-39; format: functional; details: Rattus norvegicus
[26] = test system: Rattus norvegicus; assay: The mean increase in paw volume was compared between drug treated groups and placebo to calculate the percent inhibition in rats at 0.02 mmol/kg by carrageenan Edema Assay; 40-49; format: functional
[27] = test system: Rattus norvegicus; assay: The mean increase in paw volume was compared between drug treated groups and placebo to calculate the percent inhibition in rats at 0.08 mmol/kg by carrageenan Edema Assay; 40-49; format: functional

CC(CN1CCCCC1C1CCCCC1)c1cccc(C(=O)c2ccccc2)c1 (stereo not given)
inhibition in vivo at 80 µmol/kg [1]: 90% | inhibition in vivo at 80 µmol/kg [2]: 30%

O=C(c1ccccc1)c1cccc(CCN2CCOCC2)c1
inhibition in vivo at 20 µmol/kg [3]: 0%

OC(c1ccccc1)c1cccc(CCN2CCCCC2CC2CCCCC2)c1 (stereo not given)
inhibition in vivo at 20 µmol/kg [4]: 0%

CC(CN1CCCCC1CCC1CCCCC1)c1cccc(C(=O)c2ccccc2)c1 (stereo not given)
inhibition in vivo at 80 µmol/kg [1]: 90% | inhibition in vivo at 80 µmol/kg [2]: 30%

CC(CN1CCCCC1)c1cccc(C(=O)c2ccccc2)c1 (stereo not given)
inhibition in vivo at 80 µmol/kg [5]: 40% | inhibition in vivo at 80 µmol/kg [2]: 30%

NC(c1ccccc1)c1cccc(CCN2CCOCC2)c1 (stereo not given)
inhibition in vivo at 20 µmol/kg [4]: 0%

CC(CN1CCCCC1CC1CCCCC1)c1cccc(C(O)c2c(Cl)cccc2Cl)c1 (stereo not given)
inhibition in vivo at 20 µmol/kg [4]: 0%

CC(C(=O)O)c1cccc(C(=O)c2ccccc2)c1 (stereo not given) [KETOPROFEN]
Weight gain [6]: 21% | Ulcerogenic index [7]: 0 | Weight gain [8]: 79% | Inhibition [9]: 31% | inhibition in vivo at 80 µmol/kg [10]: 82% | Weight gain [11]: 35% | Ulcerogenic index [12]: 0 | Relative potency [13]: 32.4% | Ulcerogenic index [14]: 6 | Ulcerogenic index [15]: Toxic | highest non-ulcerogenic dose [16]: 1 µmol/kg | Ulcerogenic index [17]: 4 | inhibition in vivo at 20 µmol/kg [18]: 60% | Inhibition [19]: 68% | Inhibition [20]: 82% | Ulcerogenic index [21]: 3 | Ulcerogenic index [22]: 22

CC(CN1CCCCC1CC1CCCCC1)c1cccc(Cc2ccccc2)c1 (stereo not given)
inhibition in vivo at 80 µmol/kg [1]: 90% | inhibition in vivo at 20 µmol/kg [23]: 20%

CC(CN1CCCCC1CC1CCCCC1)c1cccc(C(=O)c2ccccc2Cl)c1 (stereo not given)
inhibition in vivo at 80 µmol/kg [24]: 70% | inhibition in vivo at 20 µmol/kg [25]: 30%

O=C(c1ccccc1)c1cccc(CCN2CCCCC2CC2CCCCC2)c1 (stereo not given)
inhibition in vivo at 20 µmol/kg [23]: 20%

CC(CN1CCCCC1CC1CCCCC1)c1cccc(/C(=N\O)c2ccccc2)c1 (stereo not given)
inhibition in vivo at 80 µmol/kg [1]: 90% | inhibition in vivo at 20 µmol/kg [26]: 40%

CC(CN1CCOCC1)c1cccc(C(N)c2ccccc2)c1 (stereo not given)
inhibition in vivo at 80 µmol/kg [27]: 40% | inhibition in vivo at 80 µmol/kg [24]: 70%

CC(CN1CCC(CN2CCCCC2)CC1)c1cccc(C(=O)c2ccccc2)c1 (stereo not given)
inhibition in vivo at 80 µmol/kg [1]: 90% | inhibition in vivo at 80 µmol/kg [27]: 40%

CC(CN1CCCCC1CC1CCCCC1)c1cccc(C(C)c2ccccc2)c1 (stereo not given)
inhibition in vivo at 20 µmol/kg [4]: 0%

COc1ccc(C(O)c2cccc(C(C)CN3CCCCC3CC3CCCCC3)c2)cc1 (stereo not given)
inhibition in vivo at 20 µmol/kg [4]: 0%
